For data set [1], the system named is Escherichia coli. Description: Antibacterial activity against Escherichia coli ATCC 25922 measured after 24 hrs. It is filed as functional. Conditions: ATCC 25922, 24 h. In a few lines:
(§1)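 Broth microdilution adapted from NCCLS. Mid-log bacteria were diluted in MHB to a final (0.5–1) × 10^5 CFU mL−1. Peptides were serially diluted in 0.2% BSA and mixed with an equal volume of cells. After 24 h at 37 °C, MIC was read at A492 as the lowest concentration inhibiting 95% of growth. At least three independent experiments, each with three technical replicates.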

In data set [2] the test system is Escherichia coli. Put plainly: Antibacterial activity against Escherichia coli 078 measured after 24 hrs. The format is functional. Conditions: Escherichia coli, 078, 24 h. In a few lines: as §1
Data set [3] concerns Escherichia coli. Description: Bactericidal activity against Escherichia coli ATCC 25922 incubated for 24 hrs followed by replating on agar plate and measured after overnight incubation. Conditions: ATCC 25922, 24 h, read-out: MBC>99.9. The format is functional. Summed up:
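After the 24 h, 37 °C MHB microdilution (0.5–1 × 10^5 CFU mL−1 inoculum, peptides diluted in 0.2% BSA), 50 μL from each well was plated on agar and incubated overnight. MBC was taken as the lowest concentration killing >99.9% of cells. Three or more independent experiments, each with triplicate technical replicates.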

The test system of data set [4] is Escherichia coli. Description: Bactericidal activity against Escherichia coli UB1005 incubated for 24 hrs followed by replating on agar plate and measured after overnight incubation. It is filed as functional. As to conditions: UB1005, 24 h, read-out: MBC>99.9. In a few lines: (§2)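 Mid-log bacteria diluted in MHB to (0.5–1) × 10^5 CFU/mL and mixed 1:1 with peptide serially diluted in 0.2% BSA. After 24 h at 37 °C, 50 μL of each mixture was plated on agar and incubated overnight. MBC taken as the lowest concentration killing >99.9% of cells. At least three independent experiments, each with three technical replicates.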

In data set [5] the test system is Escherichia coli. Description: Antibacterial activity against Escherichia coli ATCC 25922 measured after 18 to 24 hrs in presence of KCl. It is filed as functional.
In data set [6] the test system is Escherichia coli. Put plainly: Antibacterial activity against Escherichia coli ATCC 25922 measured after 18 to 24 hrs in presence of CaCl2. It is filed as functional.
Data set [7] has as its system Escherichia coli. Description: Antibacterial activity against Escherichia coli ATCC 25922 measured after 18 to 24 hrs in presence of ZnCl2. The format is functional.
The test system of data set [8] is Candida albicans. Description: Antifungal activity against Candida albicans cgmcc2.2086 measured after 48 hrs in presence of KCl by broth microdilution method. As to conditions: cgmcc2.2086, 48 h. The format is functional.
Data set [9] has as its system Candida albicans. Description: Antifungal activity against Candida albicans cgmcc2.2086 measured after 48 hrs in presence of CaCl by broth microdilution method. The format is functional. As to conditions: cgmcc2.2086, 48 h.
Data set [10] has as its system Candida albicans. Put plainly: Antifungal activity against Candida albicans cgmcc2.2086 measured after 48 hrs in presence of ZnCl by broth microdilution method. The format is functional. As to conditions: cgmcc2.2086, 48 h. (Broth dilution looks for growth in wells or tubes with falling amounts of substance.)
For another data set, the system named is Lipopolysaccharide (LPS). Put plainly: Displacement of BODIPY-TR-cadaverine from Escherichia coli O111:B4 LPS after 1 hr by spectrofluorophotometric method. In a few lines:
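LPS from E. coli O111:B4 (50 μg/mL) preincubated 4 h with BODIPY-TR-cadaverine (5 μg/mL) in 50 mM Tris, pH 7.4. Mixed with equal volume of peptide (1-64 µM) and incubated 1 h at 37 °C, then fluorescence read. %ΔF = (Fobs−F0)/(F100−F0)×100, with 10 μg mL-1 polymyxin B defining F100. Three technical replicates per experiment.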

For data set [11], the system named is Escherichia coli. Put plainly: Induction of outer membrane permeabilization in Escherichia coli ATCC 25922 at 64 uM by NPN-dye based assay relative to control. Summed up: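 Mid-log E. coli ATCC 25922 (OD600 0.2) incubated 30 min with NPN (10 μM) in 5 mM HEPES pH 7.4 with 5 mM glucose, then mixed 1:1 with peptide (1–64 μM). Fluorescence (ex 350/em 420 nm) recorded until it plateaued. Percent NPN uptake calculated relative to no peptide and to 10 μg/mL polymyxin B. Three independent experiments, triplicates.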

A short description of data set [12]: Therapeutic index, ratio of MHC10 for hemolytic activity in human RBC to MIC95 against Escherichia coli ATCC 25922. As to conditions: human red blood cells (erythrocytes), pooled result: one value given for 9 cell lines, strains, targets or settings, read-out: TI. The format is toxicity. Summed up:
(§3)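 Therapeutic index = MHC divided by MIC. MHC is the lowest concentration giving >10% lysis of human RBC (1 h, 37 °C, 1-128 µM, A576). MIC is 95% growth inhibition by broth microdilution: bacteria in MHB 24 h at 37 °C; Candida in MOPS-buffered RPMI 1640 at (0.5–1) × 10^3 CFU mL−1, 48 h at 28 °C.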

Data set [13] is described as follows: Therapeutic index, ratio of MHC10 for hemolytic activity in human RBC to MIC95 against Staphylococcus aureus ATCC 25923. Conditions: human red blood cells (erythrocytes), read-out: TI. It is filed as toxicity. Summed up: as §3
The nature of data set [14]: Therapeutic index, ratio of MHC10 for hemolytic activity in human RBC to MIC95 against Candida parapsilosis cgmcc2.3989. The format is toxicity. As to conditions: human red blood cells (erythrocytes), read-out: TI. In a few lines:
as §3

Data set [15] can be described thus: Conformational stability in sodium dodecyl sulfate at 35 uM by CD spectra analysis. The format is physicochemical. Summed up:
(§4)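 CD spectra from 190 to 250 nm of peptide at 35 μM in 10 mM PBS, 30 mM SDS micelles or 50% TFE, recorded in a 1.0-mm quartz cell. Ellipticity was converted to mean residue ellipticity. Three independent scans, each averaged over more than 3 runs.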

A further data set deals with Salmonella typhimurium. Put plainly: Bactericidal activity against Salmonella typhimurium C7731 incubated for 24 hrs followed by replating on agar plate and measured after overnight incubation. Conditions: Salmonella enterica, C7731, 24 h; read-out: MBC>99.9. The format is functional, Salmonella enterica subsp. enterica serovar Typhimurium. Summed up:
as §2

The test system of data set [16] is Staphylococcus epidermidis. Description: Bactericidal activity against Staphylococcus epidermidis ATCC 12228 incubated for 24 hrs followed by replating on agar plate and measured after overnight incubation. The format is functional. Conditions: ATCC 12228, 24 h, read-out: MBC>99.9. Summed up: as §2
A further data set relates to Staphylococcus aureus. Put plainly: Bactericidal activity against Staphylococcus aureus ATCC 29213 incubated for 24 hrs followed by replating on agar plate and measured after overnight incubation. It is filed as functional. Conditions: ATCC 29213, 24 h, read-out: MBC>99.9. In a few lines:
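After the 24 h, 37 °C MHB microdilution MIC assay, 50 μL from each well was plated on agar and incubated overnight. MBC taken as lowest peptide concentration killing >99.9% of cells. At least three independent experiments, each with three technical replicates.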

The subject of data set [17] is Candida albicans. Description: Fungicidal activity against Candida albicans cgmcc2.2086 incubated for 48 hrs followed by replating on YM agar plate and measured after 48 hrs. It is filed as functional. In a few lines: (§5)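 Yeast diluted in MOPS-buffered RPMI 1640 to (0.5–1) × 10^3 CFU/mL (CLSI M27-A2, modified) and mixed 1:1 with peptide serially diluted in 0.2% BSA. After 48 h at 28 °C, 50 μL per well was plated on YM agar and incubated 48 h at 28 °C. MFC taken as the lowest concentration killing ≥99.9% of cells. Three or more independent experiments, triplicate wells.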

The test system of a further data set is Candida parapsilosis. Put plainly: Fungicidal activity against Candida parapsilosis cgmcc2.3989 incubated for 48 hrs followed by replating on YM agar plate and measured after 48 hrs. The format is functional. Summed up:
as §5

A short description of data set [18]: Conformational stability in sodium dodecyl sulfate assessed as beta-sheet conformation by measuring absorption spectra at maximum dichroic band at 35 uM by CD spectra analysis. The format is physicochemical. Summed up:
as §4

A short description of data set [19]: Conformational stability in sodium dodecyl sulfate assessed as beta-sheet conformation by measuring absorption spectra at minimum dichroic band at 35 uM by CD spectra analysis. It is filed as physicochemical. Summed up: as §4

Converted amounts (≈) assume the structure as drawn. Where a SMILES comes first, the peptide text is derived from it.

Turning to `CC[C@H](C)[C@H](NC(=O)[C@H](CCCCN)NC(=O)[C@H](C)NC(=O)[C@H](C)N)C(=O)N[C@H](C(=O)N[C@@H](CC(C)C)C(=O)N[C@@H](CC(N)=O)C(=O)N1CCC[C@H]1C(=O)N[C@@H](CCCCN)C(=O)N[C@@H](Cc1ccccc1)C(=O)N[C@@H](CCCNC(=N)N)C(=O)N[C@@H](CS)C(=O)N[C@@H](CCCCN)C(=O)N[C@@H](C)C(=O)N[C@@H](C)C(=O)N[C@@H](Cc1ccccc1)C(=O)N[C@@H](CS)C(N)=O)[C@@H](C)CC` (H-AAKIILNPKFRCKAAFC-NH2), the MIC95 is 32 µM (≈ 60.6 µg/mL) against Escherichia coli [1]; more than 128 µM against Escherichia coli [2]; 32 µM in the data set with Escherichia coli [5]; more than 128 µM in the data set on Escherichia coli [6]; 64 µM in the data set on Escherichia coli [7]; more than 128 µM with Candida albicans [8]. Also, the MIC95 with Candida albicans [9] and with Candida albicans [10] was more than 128 µM in each case. Further, the MBC (usually the smallest concentration meeting the test's criterion for killing) with Escherichia coli [3] amounted to 64 µM (≈ 121 µg/mL); in the data set on Escherichia coli [4], 128 µM (≈ 242 µg/mL). Moreover, the Activity entry was “Dose-dependent effect” in the data set with Lipopolysaccharide (LPS) and 35% with Escherichia coli [11]. Also, the selectivity ratio in data set [12] was determined as 0.5; in data set [13] it was 0.3; in [14] it was 0.25. In addition, the Stability entry in [15] was “Unstable”.
For the compound H-AARIILRWRFR-NH2, the MIC95 in the data set with Escherichia coli [1] came to 4 µM; against Escherichia coli [2], 2 µM; in the data set on Escherichia coli [5], 2 µM; in the data set on Escherichia coli [6], 4 µM; in the data set on Escherichia coli [7] it was 4 µM; with Candida albicans [8] it was 8 µM. In addition, the figures for the MIC95 in the data set on Candida albicans [9] and with Candida albicans [10] were 32 µM and 8 µM, respectively. In addition, the minimum bactericidal concentration (MBC) was determined as 4 µM in the data set on Escherichia coli [3]; 4 µM in the data set with Escherichia coli [4]; 4 µM in the data set on Salmonella typhimurium; 4 µM in [16]; 2 µM in the data set on Staphylococcus aureus. Further, the “MFC<=99.9” value in the data set with Candida albicans [17] and against Candida parapsilosis was 8 µM throughout. In addition, the Activity result in the data set with Lipopolysaccharide (LPS) is “Dose-dependent effect”; in the data set on Escherichia coli [11] it was 110%; in data set [19] it was 216 to 220 nm. Further, the selectivity ratio in data set [12] was 94.1; in [13], 215; in [14] it was 50.8. In addition, the “Wavelength of maximum dichroic band” value in [18] is given as 200 nm.
For `CC[C@H](C)[C@H](NC(=O)CN)C(=O)NCC(=O)N[C@@H](C)C(=O)N[C@H](C(=O)N[C@@H](CC(C)C)C(=O)N[C@@H](CCCCN)C(=O)N[C@H](C(=O)N[C@@H](CC(C)C)C(=O)N[C@H](C(=O)N[C@H](C(=O)NCC(=O)N[C@@H](CC(C)C)C(=O)N1CCC[C@H]1C(=O)N[C@@H](C)C(=O)N[C@@H](CC(C)C)C(=O)N[C@H](C(=O)N[C@@H](CO)C(=O)N[C@@H](Cc1c[nH]c2ccccc12)C(=O)N[C@H](C(=O)N[C@@H](CCCCN)C(=O)N[C@@H](CCCNC(=N)N)C(=O)N[C@@H](CCCCN)C(=O)N[C@@H](CCCNC(=N)N)C(=O)N[C@@H](CCC(N)=O)C(=O)N[C@@H](CCC(N)=O)C(N)=O)[C@@H](C)CC)[C@@H](C)CC)[C@@H](C)O)[C@@H](C)O)C(C)C)C(C)C` [MELITTIN], the MIC95 against Escherichia coli [1] is 2 µM (≈ 5.69 µg/mL); against Escherichia coli [2], 2 µM (≈ 5.69 µg/mL); in the data set on Escherichia coli [5], 2 µM; in the data set on Escherichia coli [6] it was 8 µM; in the data set with Escherichia coli [7] it was 2 µM; with Candida albicans [8] it was 4 µM. The MIC95 was determined as 8 µM in the data set on Candida albicans [9] and 4 µM in the data set on Candida albicans [10]. Besides, the MBC in the data set on Escherichia coli [3] was found to be 4 µM (≈ 11.4 µg/mL); in the data set on Escherichia coli [4], 2 µM (≈ 5.69 µg/mL); with Salmonella typhimurium, 4 µM (≈ 11.4 µg/mL); in [16] it was 4 µM (≈ 11.4 µg/mL); in the data set on Staphylococcus aureus it was 8 µM (≈ 22.8 µg/mL). Also, the “MFC<=99.9” value with Candida albicans [17] was determined as 8 µM (≈ 22.8 µg/mL); with Candida parapsilosis, 4 µM (≈ 11.4 µg/mL). The Activity entry with Lipopolysaccharide (LPS) was “Dose-dependent effect”. Further, the selectivity ratio in data set [12] was 0.54; in [13], 0.35; in [14], 0.32.
